As usually defined, the IC50 is the concentration at which inhibition is half-maximal.

IC50 data for one compound are collected here from PubChem BioAssay AID485271 (The Scripps Research Institute Molecular Screening Center, 2010).

The assay in a line: inhibition of HCV infection in cells, late-stage follow-up, counter-screen for HCV core dimerization inhibitor project, Huh-7.5 cells, quantitative PCR, fluorescence (AID 485271). To be noted: Huh-7.5 HCV J6/JFH-1 infection, RT-qPCR viral RNA. The method in brief: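 System – HCV J6/JFH-1-infected Huh-7.5 cells · Doses – 1:10 dilution series of compound from 100 µM to 0.001 µM · Repeats – triplicates · Reagent – HCV 2a J6/JFH-1 virus given together with compound · Technique – TaqMan RT-qPCR of viral RNA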
In general terms: Counterscreens check selectivity or assay interference.

With `Cc1ccc(Cc2c(C)nc3nc(SCC(=O)NCCCN4CCCCCC4)nn3c2C)cc1`, the IC50 by setting is: (time point 1) 6.6 µM; (time point 2) 12 µM.
